Experimental data: ChEMBL document CHEMBL1275348, “Design, synthesis, and evaluation of duocarmycin O-amino phenol prodrugs subject to tunable reductive activation” (J Med Chem, 2010)
The source made the active and inactive calls. The calls are words filed in the database; no cut-off is given here.

Columns and labels:
L1210 [1] = assay: Cytotoxicity against mouse L1210 cells; assay type: functional, cell-based
[2] = Chemical stability of the compound in phosphate buffer of pH 7 assessed as half life; assay type: physicochemical
How it was run: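 The compound was held in pH 7.0 phosphate buffer for up to 72 h. Cleavage was followed as release of CBI-indole2, and the half-life was estimated from this.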

L1210 [3] = assay: Antitumor activity against mouse L1210 cells xenografted in DBA/2J mouse assessed as mean survival period at 10 mg/kg, ip administered 3 times on day 1, 5 and 9 postimplantation; assay type: functional; conditions: route intraperitoneal
How it was run: (§1)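 Syngeneic L1210 leukemia cells (1 × 10^6) were injected i.p. into DBA/2J mice on day 0. Ten mice were randomly assigned per treatment or vehicle group. Compounds were formulated in 30% DMSO plus 0.7% glucose solution and injected i.p. on days 1, 5 and 9. Animals were monitored daily and weighed three times weekly, with the study running 120 days.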

L1210 [4] = assay: Antitumor activity against mouse L1210 cells xenografted in DBA/2J mouse assessed as mean survival period at 30 mg/kg, ip administered 3 times on day 1, 5 and 9 postimplantation; assay type: functional; conditions: route intraperitoneal; how it was run: as §1
L1210 [5] = assay: Antitumor activity against mouse L1210 cells xenografted in DBA/2J mouse assessed as mean survival period at 60 mg/kg, ip administered 3 times on day 1, 5 and 9 postimplantation; assay type: functional; conditions: route intraperitoneal; how it was run: as §1
L1210 [6] = assay: Antitumor activity against mouse L1210 cells xenografted in DBA/2J mouse assessed as mean survival period at 100 mg/kg, ip administered 3 times on day 1, 5 and 9 postimplantation; assay type: functional; conditions: route intraperitoneal; how it was run: as §1
L1210 [7] = assay: Antitumor activity against mouse L1210 cells xenografted in DBA/2J mouse assessed as mean survival period at 200 mg/kg, ip administered 3 times on day 1, 5 and 9 postimplantation; assay type: functional; conditions: route intraperitoneal; how it was run: as §1
L1210 [8] = assay: Antitumor activity against mouse L1210 cells xenografted in DBA/2J mouse at 10 mg/kg, ip administered 3 times on day 1, 5 and 9 postimplantation relative to control; assay type: functional; conditions: route intraperitoneal
How it was run: (§2)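 DBA/2J mice received syngeneic L1210 cells (1 × 10^6) i.p. on day 0. Groups of ten mice were randomised to drug or vehicle. Dosing was i.p. on days 1, 5 and 9 in 30% DMSO plus 0.7% glucose solution. Animals were checked daily and weighed three times per week. The study ran 120 days, with survival compared against untreated controls.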

L1210 [9] = assay: Antitumor activity against mouse L1210 cells xenografted in DBA/2J mouse at 30 mg/kg, ip administered 3 times on day 1, 5 and 9 postimplantation relative to control; assay type: functional; conditions: route intraperitoneal; how it was run: as §2
L1210 [10] = assay: Antitumor activity against mouse L1210 cells xenografted in DBA/2J mouse at 200 mg/kg, ip administered 3 times on day 1, 5 and 9 postimplantation relative to control; assay type: functional; conditions: route intraperitoneal; how it was run: as §1
L1210 [11] = assay: Antitumor activity against mouse L1210 cells xenografted in DBA/2J mouse assessed as survival at 100 mg/kg, ip administered 3 times on day 1, 5 and 9 postimplantation; assay type: functional, organism-based; how it was run: as §1
L1210 [12] = assay: Antitumor activity against mouse L1210 cells xenografted in DBA/2J mouse assessed as survival at 10 mg/kg, ip administered 3 times on day 1, 5 and 9 postimplantation; assay type: functional, organism-based; how it was run: as §1
L1210 [13] = assay: Antitumor activity against mouse L1210 cells xenografted in DBA/2J mouse assessed as survival at 30 mg/kg, ip administered 3 times on day 1, 5 and 9 postimplantation; assay type: functional, organism-based; how it was run: as §1
L1210 [14] = assay: Antitumor activity against mouse L1210 cells xenografted in DBA/2J mouse assessed as survival at 60 mg/kg, ip administered 3 times on day 1, 5 and 9 postimplantation; assay type: functional, organism-based; how it was run: as §1
L1210 [15] = assay: Antitumor activity against mouse L1210 cells xenografted in DBA/2J mouse assessed as survival at 200 mg/kg, ip administered 3 times on day 1, 5 and 9 postimplantation; assay type: functional, organism-based; how it was run: as §1
L1210 [16] = assay: Antitumor activity against mouse L1210 cells xenografted in DBA/2J mouse at 60 ug/kg, ip administered 3 times on day 1, 5 and 9 postimplantation relative to control; conditions: route intraperitoneal
L1210 [17] = assay: Antitumor activity against mouse L1210 cells xenografted in DBA/2J mouse at 100 ug/kg, ip administered 3 times on day 1, 5 and 9 postimplantation relative to control; conditions: route intraperitoneal
L1210 [18] = assay: Antitumor activity against mouse L1210 cells xenografted in DBA/2J mouse assessed as mean survival period at 50 mg/kg, ip administered 3 times on day 1, 5 and 9 postimplantation; assay type: functional; conditions: route intraperitoneal; how it was run: as §1
L1210 [19] = assay: Antitumor activity against mouse L1210 cells xenografted in DBA/2J mouse assessed as mean survival period at 250 mg/kg, ip administered 3 times on day 1, 5 and 9 postimplantation; assay type: functional; conditions: route intraperitoneal; how it was run: as §1
L1210 [20] = assay: Antitumor activity against mouse L1210 cells xenografted in DBA/2J mouse assessed as mean survival period at 500 mg/kg, ip administered 3 times on day 1, 5 and 9 postimplantation; assay type: functional; conditions: route intraperitoneal; how it was run: as §1
L1210 [21] = assay: Antitumor activity against mouse L1210 cells xenografted in DBA/2J mouse at 50 mg/kg, ip administered 3 times on day 1, 5 and 9 postimplantation relative to control; assay type: functional; conditions: route intraperitoneal; how it was run: as §1
L1210 [22] = assay: Antitumor activity against mouse L1210 cells xenografted in DBA/2J mouse at 250 mg/kg, ip administered 3 times on day 1, 5 and 9 postimplantation relative to control; assay type: functional; conditions: route intraperitoneal; how it was run: as §1
L1210 [23] = assay: Antitumor activity against mouse L1210 cells xenografted in DBA/2J mouse at 500 mg/kg, ip administered 3 times on day 1, 5 and 9 postimplantation relative to control; assay type: functional; conditions: route intraperitoneal; how it was run: as §1
L1210 [24] = assay: Antitumor activity against mouse L1210 cells xenografted in DBA/2J mouse assessed as survival at 50 mg/kg, ip administered 3 times on day 1, 5 and 9 postimplantation; assay type: functional, organism-based; how it was run: as §1

CC(C)(C)OC(=O)NOc1cc2c(c3ccccc13)[C@@H](CCl)CN2C(=O)c1cc2cc(NC(=O)c3cc4ccccc4[nH]3)ccc2[nH]1
IC50 (L1210 [1]): 4 nM

COC(=O)NOc1cc2c(c3ccccc13)[C@@H](CCl)CN2C(=O)c1cc2cc(NC(=O)c3cc4ccccc4[nH]3)ccc2[nH]1
IC50 (L1210 [1]): 9 nM

CN(Oc1cc2c(c3ccccc13)[C@H](CCl)CN2C(=O)c1cc2cc(NC(=O)c3cc4ccccc4[nH]3)ccc2[nH]1)C(=O)OC(C)(C)C
IC50 (L1210 [1]): 0.9 nM

NC(=O)NOc1cc2c(c3ccccc13)[C@@H](CCl)CN2C(=O)c1cc2cc(NC(=O)c3cc4ccccc4[nH]3)ccc2[nH]1
IC50 (L1210 [1]): 30 nM

O=C(Nc1ccc2[nH]c(C(=O)N3C[C@H](CCl)c4c3cc(O)c3ccccc43)cc2c1)c1cc2ccccc2[nH]1
IC50 (L1210 [1]): 0.9 nM

CC(C)(C)C(=O)NOc1cc2c(c3ccccc13)[C@H](CCl)CN2C(=O)c1cc2cc(NC(=O)c3cc4ccccc4[nH]3)ccc2[nH]1
IC50 (L1210 [1]): 0.08 nM | half-life [2]: 6 h

COC(=O)NOc1cc2c(c3ccccc13)[C@H](CCl)CN2C(=O)c1cc2cc(NC(=O)c3cc4ccccc4[nH]3)ccc2[nH]1
IC50 (L1210 [1]): 0.5 nM | Time (L1210 [3]): 24 days | Time (L1210 [4]): 29 days | Time (L1210 [5]): 28 days | Time (L1210 [6]): 27 days | Time (L1210 [7]): 32 days | T/C (L1210 [8]): 110% | T/C (L1210 [9]): 133% | T/C (L1210 [10]): 145% | Activity (L1210 [11]): inactive | Activity (L1210 [12]): inactive | Activity (L1210 [13]): inactive | Activity (L1210 [14]): inactive | Activity (L1210 [15]): inactive | T/C (L1210 [16]): 126% | T/C (L1210 [17]): 122%

O=C(Nc1ccc2[nH]c(C(=O)N3C[C@@H](CCl)c4c3cc(O)c3ccccc43)cc2c1)c1cc2ccccc2[nH]1 [SECO-CBI-INDOLE]
IC50 (L1210 [1]): 0.03 nM | Time (L1210 [3]): 42 days | Time (L1210 [4]): 51 days | Time (L1210 [5]): 78 days | Time (L1210 [6]): 73 days | T/C (L1210 [8]): 192% | T/C (L1210 [9]): 230% | T/C (L1210 [16]): 352% | T/C (L1210 [17]): 333%

CC(C)(C)OC(=O)NOc1cc2c(c3ccccc13)[C@H](CCl)CN2C(=O)c1cc2cc(NC(=O)c3cc4ccccc4[nH]3)ccc2[nH]1
IC50 (L1210 [1]): 0.1 nM | Time (L1210 [3]): 50 days | Time (L1210 [4]): 58 days | Time (L1210 [5]): 69 days | Time (L1210 [6]): 86 days | T/C (L1210 [8]): 225% | T/C (L1210 [9]): 265% | T/C (L1210 [16]): 315% | T/C (L1210 [17]): 389%

COc1c(O)c2c(c3cc(C(=O)N4CCc5c4c(O)c(OC)c4[nH]c(C(=O)N6C[C@H]7C[C@@]78C6=CC(=O)c6[nH]cc(C)c68)cc54)[nH]c13)CCN2C(N)=O [(+)-CC-1065]
IC50 (L1210 [1]): 0.02 nM

CC(C)(C)C(=O)NOc1cc2c(c3ccccc13)[C@@H](CCl)CN2C(=O)c1cc2cc(NC(=O)c3cc4ccccc4[nH]3)ccc2[nH]1
IC50 (L1210 [1]): 3.5 nM

NC(=O)NOc1cc2c(c3ccccc13)[C@H](CCl)CN2C(=O)c1cc2cc(NC(=O)c3cc4ccccc4[nH]3)ccc2[nH]1
IC50 (L1210 [1]): 1.1 nM | Time (L1210 [6]): 33 days | Time (L1210 [18]): 29 days | Time (L1210 [19]): 39 days | Time (L1210 [20]): 71 days | T/C (L1210 [21]): 133% | T/C (L1210 [22]): 177% | T/C (L1210 [23]): 323% | Activity (L1210 [24]): inactive | Activity (L1210 [11]): inactive | T/C (L1210 [17]): 152%

CN(Oc1cc2c(c3ccccc13)[C@@H](CCl)CN2C(=O)c1cc2cc(NC(=O)c3cc4ccccc4[nH]3)ccc2[nH]1)C(=O)OC(C)(C)C
IC50 (L1210 [1]): 30 nM
